ABHD4 inh – ABHD4 inhibitors, primary screen, biochemical, fluorescence polarization, mouse. purified mABHD4, FP-Rh probe fluorescence polarization. inhibition, % at 8.92 µM. 0.54% of 370,000 active;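 active = inhibition exceeding the mean over every tested compound plus 3 SD, cut at about 30% in these data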;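 note: 0% = plate median of compound wells and 100% = S159A mutant with DMSO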
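Assay system: mABHD4 protein; medium: HEPES pH 7.0, NaCl, Pluronic buffer; dosing: 8.92 µM, single dose; schedule: 45 min + 60 min at 25 °C; signal: FP readout, ex 525 nm / em 598 nm; read-out: normalized percent inhibition of probe labeling; repeats: single replicate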
HTRA1 inhibitor – HTRA1 serine protease inhibitors, primary screen, biochemical, fluorescence polarization, HTS; Q92743; recombinant HTRA1, FP-rhodamine activity-based probe; inhibition, % at 5.96 µM; 0.5% of 340,000 active; AID 504803, 2011; in the data active = inhibition above about 36%;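 note: 0% = enzyme with DMSO and 100% = wells lacking enzyme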
TCR-CD3 inh – inhibitors of human TCR-CD3 interaction, primary screen, biochemical, fluorescence, TAMRA-labeled TCR probe | inhibition, % at 9.4 µM | 0.37% of 360,000 active | AID 651800, 2012; in the data active = inhibition above about 19%;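 note: recombinant mutant TCR 2C K166C tagged with TAMRA read by polarization; 0% = receptor in buffer alone and 100% = receptor with positive control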
rCAG RNA binder – binders of r(CAG) RNA repeats, primary screen, biochemical, fluorescence; inhibition, % at 3 µM; r(CAG) RNA repeat, TO-PRO-1 dye displacement fluorescence; 1.3% of 370,000 active;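 active = inhibition above the plate cutoff, the mean of all test compounds on that plate plus 3 SD, cut at about 35% in these data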;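 note: 0% = DMSO alone and 100% = 100 µM mitoxantrone as full dye displacement; higher means more dye released from RNA so lower well fluorescence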
PRMT1 inh – PRMT1 methyltransferase inhibitors, primary screen, biochemical, fluorescence polarization | AID 652257, 2013 | inhibition, % at 2.79 µM | 1.3% of 370,000 active | recombinant PRMT1, activity-based probe fluorescence polarization | Protein arginine N-methyltransferase 1 (Homo sapiens), Q99873;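 active = inhibition above about 21% made by adding two undisclosed values, limit read from the data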
SIAE inh – human SIAE inhibitors, primary screen, biochemical, fluorescence polarization, FP-Rh probe, 1536-well HTS; SIAE FP-Rh probe binding; inhibition, % at 9.66 µM; 0.69% of 370,000 active;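 active = inhibition above a cutoff: mean of compounds within the control limits plus 3 SD of those, cut at about 17% in these data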;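 note: 0% = plate median of compound wells and 100% = probe without SIAE protein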
Target sequence (Q9HAT2 whole entry, looked up): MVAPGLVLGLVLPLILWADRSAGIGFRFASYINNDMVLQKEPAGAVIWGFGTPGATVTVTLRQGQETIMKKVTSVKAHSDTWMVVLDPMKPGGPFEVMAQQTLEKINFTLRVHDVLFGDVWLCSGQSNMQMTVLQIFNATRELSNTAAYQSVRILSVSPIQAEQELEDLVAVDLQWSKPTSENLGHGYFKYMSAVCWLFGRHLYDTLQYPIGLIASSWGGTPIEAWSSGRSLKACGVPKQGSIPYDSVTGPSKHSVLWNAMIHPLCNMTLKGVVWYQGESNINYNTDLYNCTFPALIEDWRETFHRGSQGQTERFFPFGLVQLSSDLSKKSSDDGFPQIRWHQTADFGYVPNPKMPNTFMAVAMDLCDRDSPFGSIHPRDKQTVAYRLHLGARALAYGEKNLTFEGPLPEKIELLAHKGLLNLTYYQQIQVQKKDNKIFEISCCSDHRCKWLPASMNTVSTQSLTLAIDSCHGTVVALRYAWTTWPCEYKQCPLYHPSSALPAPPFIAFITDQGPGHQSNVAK
SIAE confirm – human SIAE inhibitors, retest, confirmation, biochemical, fluorescence polarization, FP-Rh probe, triplicate; shares compounds with SIAE inh; SIAE FP-Rh activity-based probe; inhibition, % at 9.66 µM; 13% of 2,300 active; AID 1117263, 2014;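 active = mean inhibition of the replicates above the hit cutoff set in the primary screen, cut at about 17% in these data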;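 note: 0% = SIAE with DMSO and probe and 100% = probe without SIAE; inhibitors lower polarization as more probe stays unbound to SIAE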
* hit, by the source's call; x = not tested or not shown. Shown are actives, neighbours in structure and some others; about 3.5% of the full set was active somewhere.

SMILES	ABHD4 inh	HTRA1 inhibitor	TCR-CD3 inh	rCAG RNA binder	PRMT1 inh	SIAE inh	SIAE confirm
CCOc1ccc(CCNS(=O)(=O)c2cccc3nsnc23)cc1OCC	6	6	7	-8	1	17*	-1
C(=N\Nc1nc(N2CCCCC2)nc(N2CCCCC2)n1)/c1c[nH]c2ccccc12	9	4	10	5	-3	14	x
Cc1cccc(/C(N)=N/OC(=O)c2ccc(F)cc2)c1	3	2	-3	-1	2	20*	-1
CCC(c1nnc(SCC(=O)NC2CCCCC2)n1Cc1ccccc1)N(C)C (stereo not drawn)	-1	-1	-6	-8	-4	19*	1
CCS(=O)(=O)Nc1ccc2c(c1)C(=O)N(C)[C@@H]1CC[C@H](CC(=O)NCCCN3CCOCC3)O[C@H]1CO2	-4	x	x	1	-6	18*	19*
COc1ccc(OC)c(NC(=O)CSc2nc3[nH]c(=O)cc(O)c3s2)c1	16	-3	6	31	14	19*	-3
O=C(NCc1ccc2c(c1)OCO2)c1ccccc1Cl	-2	3	7	-1	-2	-3	x
COC(=O)[C@]12C[C@H](CC(=O)NCc3cccc(C(F)(F)F)c3)C(=O)N(Cc3ccccc3)C1=C[C@H](COCc1ccccc1)O[C@@H]2C	-7	x	x	4	1	8	x
Oc1ccc(Cl)cc1/C=N/c1nccs1	0	2	-1	5	1	4	x
Cc1cc(C)nc(SCC(=O)Nc2ncc3c(n2)CCCC3=O)n1	5	10	2	1	-1	47*	-5
O=C(Nc1ccc(Cl)c(Cl)c1)C1CCN(c2nnc(-n3cccc3)s2)CC1	-42	x	x	6	-2	-12	x
Cc1c(NC(=S)NC(=O)C(c2ccccc2)c2ccccc2)cccc1C(=O)O	4	-1	2	14	-1	17*	-4
C/C(=N\NC(=O)c1cc([N+](=O)[O-])cc([N+](=O)[O-])c1)c1ccco1	5	3	0	4	1	18*	4
Cc1ccc(NC(=O)Cn2nnc(-c3ccncc3)n2)cc1C	8	x	x	1	-3	1	x
CNC(=O)/C(C#N)=C/c1cn(CC(=O)OC)c2ccccc12	-16	-1	-6	-1	6	-3	x
COc1ccc(N2CSC3=C(C#N)C(c4cccs4)CC(=O)N3C2)cc1 (stereo not drawn)	5	4	0	1	3	1	x
Cc1ccccc1Cn1cc(CN2[C@@H](CC(C)C)COc3cccc(F)c3S2(=O)=O)nn1	-6	x	x	1	-1	-3	x
COc1ccc(C2c3sc(=O)[nH]c3SC3C4CCC(C4)C23)cc1OC (stereo not drawn)	2	-20	1	6	3	5	x
COc1ccc(C(C)(C)C)cc1NC(=O)Nc1ccc2c(c1)OCO2	-4	4	6	6	2	21*	6
CCOc1ccc(N(C(C)C(=O)N2CCCCCC2)S(C)(=O)=O)cc1 (stereo not drawn)	1	5	9	-4	0	18*	-2
COc1ccc(-c2cc(C(F)(F)F)nc(N3CCCCC3)n2)cc1OC	2	2	5	-1	1	19*	-4
C#CC[N+](C)(C)CCCCCCCCCC	0	10	3	5	1	-2	x
COc1cccc(/C=N/Nc2nc(Nc3ccc([N+](=O)[O-])cc3)nc(N3CCCC3)n2)c1O	8	x	-2	10	4	19*	-8
O=C(NC1CCCCN(Cc2ccc(Cl)cc2)C1=O)c1ccc(-c2ccccc2)cc1 (stereo not drawn)	-15	x	x	10	-3	-14	x
CCOC(=O)c1csc(NC(=O)C2CCCN(S(=O)(=O)c3cc(OC)ccc3OC)C2)n1 (stereo not drawn)	-9	x	x	1	3	3	x
SMILES	ABHD4 inh	HTRA1 inhibitor	TCR-CD3 inh	rCAG RNA binder	PRMT1 inh	SIAE inh	SIAE confirm
COCCN=C1S/C(=C\c2cc(C)n(-c3ccc(F)cc3F)c2C)C(=O)N1C	-7	x	x	x	18	-30	x
O=C(NNc1c2ccccc2nc2ccccc12)c1cccc(O)c1	20	18	0	6	-1	18*	6
c1ccc2[nH]c(CN3CCN(c4ncnc5c4oc4ccccc45)CC3)nc2c1	6	-6	-9	2	0	20*	-5
CCc1nc2ccc(C(=O)NCCc3ccccn3)cn2c1N(C)Cc1ccc(N(C)C)cc1	3	x	-2	-2	2	23*	4
Cc1[nH]c2ccccc2c1/C=N/Nc1nc(N2CCCCC2)nc(N2CCCCC2)n1	21	3	1	-2	-1	18*	6
O=C(Cc1ccc(Nc2nc3ccc(Br)cc3[nH]2)cc1)NCCc1cccs1	16	9	-1	1	0	20*	7
COC(=O)c1ccc(CN2C(=O)c3ccccc3S2(=O)=O)cc1	-15	-8	7	-4	0	-1	x
O=C(CCn1c2c(c3ccccc31)CCCC2)NNC(=O)c1cccc([N+](=O)[O-])c1	6	-1	11	23	-1	18*	7
CCOC(=O)[C@]12CCCC=C1N(CCCOC)C(=O)[C@@H]2CC(=O)NCc1ccccc1	5	x	x	1	0	6	x
O=C(Nc1cc(S(=O)(=O)N2CCOCC2)ccc1N1CCCCC1)c1cc(-c2ccccn2)nc2ccccc12	-1	-2	-3	0	11	18*	9
O=C([C@@H]1C[C@H]1c1ccccc1)N1CC[C@H]2[C@H](CCCN2Cc2ccccc2)C1	4	x	x	0	2	-1	x
CC1(C)CC(=O)C2=C(C1)N(c1ccc(F)cc1)C(N)=C(C#N)C2c1cccs1 (stereo not drawn)	-6	-14	-5	7	0	31*	-4
CC1CN(S(=O)(=O)c2ccc(C(=O)Nc3nccs3)cc2)CC(C)O1 (stereo not drawn)	-2	4	6	-1	-7	9	x
COc1cc(COc2ccc3c(C)c(CCC(=O)O)c(=O)oc3c2)cc(OC)c1OC	-10	5	3	12	-3	-1	x

High-throughput results (PubChem)
